Reference: ChEMBL document CHEMBL1151848, “Aryl nucleoside H-phosphonates. Part 16: synthesis and anti-HIV-1 activity of di-aryl nucleoside phosphotriesters” (Bioorg Med Chem, 2009)
pEC50: −log10 of the molar value.

Experiments:
[1] = Selectivity index, ratio of CC50 for human MT4 cells to EC50 for HIV1 3B; format: toxicity, cell-based; details: read-out: Ratio CC50/EC50
[2] = Cytotoxicity against human MT4 cells after 96 hrs by MTT assay; format: cell-based
Method in brief: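 Exponentially growing mock-infected MT-4 cells were seeded at 1 × 10⁵ cells/ml in RPMI-1640 with 10% FCS, penicillin G and streptomycin. They were incubated with serial compound dilutions at 37 °C in humidified 5% CO₂, and viability was read by MTT after 96 h. CC50 is the concentration reducing viability by 50%, as the mean of three independent determinations.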

[3] = test system: Human immunodeficiency virus 1; assay: Antiviral activity against HIV1 3B infected in human MT4 cells assessed as protection from virus-induced cytopathogenicity after 4 days by MTT assay; format: functional, organism-based; details: Human immunodeficiency virus 1, 3B, MT4, 96 h
Method in brief: (§1)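 MT-4 cells, acutely infected at m.o.i. 0.01, were used to read inhibition of HIV-1-induced cytopathogenicity. Compounds were made as 100 mM DMSO stocks and diluted in culture medium. Viability was read by MTT. EC50 is the concentration giving 50% protection, as the mean (+SD) of three independent determinations.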

[4] = Chemical stability assessed as enzymatic hydrolysis half life in RPMI-1640 culture medium containing heat non-inactivated fetal bovine serum by HPLC analysis; format: physicochemical; details: cattle
Method in brief: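 Enzymatic hydrolysis by phosphoesterases was followed in RPMI-1640 containing heat non-inactivated FBS (RPMI/FBS 9:1, v/v).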

[5] = Chemical stability in RPMI-1640 culture medium at 2 uM up to 6 days by HPLC analysis; format: physicochemical; details: 144 h
[6] = test system: Human immunodeficiency virus 1; assay: Antiviral activity against non-nucleoside reverse transcriptase inhibitor-resistant HIV1 bearing reverse transcriptase A17 (K103N, Y181C) mutation infected in human MT4 cells assessed as protection from virus-induced cytopathogenicity after 4 days by MTT assay; format: functional, organism-based; details: Human immunodeficiency virus 1, MT4, 96 h; method in brief: as §1
[7] = test system: Human immunodeficiency virus 1; assay: Antiviral activity against MDR1-resistant HIV1 infected in human MT4 cells assessed as protection from virus-induced cytopathogenicity after 4 days by MTT assay; format: functional, organism-based; details: Human immunodeficiency virus 1, MT4, 96 h; method in brief: as §1
[8] = test system: Human immunodeficiency virus 1; assay: Antiviral activity against azidothymidine-resistant HIV1 infected in human MT4 cells assessed as protection from virus-induced cytopathogenicity after 4 days by MTT assay; format: functional, organism-based; details: Human immunodeficiency virus 1, MT4, 96 h; method in brief: as §1
[9] = Chemical stability assessed as chemical hydrolysis half life in RPMI-1640 culture medium by HPLC analysis; format: physicochemical
Method in brief: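 Chemical hydrolysis of the compounds was followed in RPMI-1640 medium alone.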

[10] = test system: Human immunodeficiency virus 1; assay: Antiviral activity against non-nucleoside reverse transcriptase inhibitor-resistant HIV1 bearing reverse transcriptase N119 (Y181C) mutation infected in human MT4 cells assessed as protection from virus-induced cytopathogenicity after 4 days by MTT assay; format: functional, organism-based; details: Human immunodeficiency virus 1, MT4, 96 h; method in brief: as §1
[11] = test system: Human immunodeficiency virus 1; assay: Antiviral activity against efavirenz-resistant HIV1 infected in human MT4 cells assessed as protection from virus-induced cytopathogenicity after 4 days by MTT assay; format: functional, organism-based; details: Human immunodeficiency virus 1, MT4, 96 h; method in brief: as §1

Structure (SMILES) | selectivity ratio [1] | CC50 at 96 h [2] | pEC50 [3] | half-life [4] | Stability [5] | pEC50 [6] | pEC50 [7] | pEC50 [8] | half-life [9] | pEC50 [10] | pEC50 [11]
Nc1ncnc2c1ncn2[C@H]1CC[C@@H](CO)O1 | > 19 | > 100 µM | 5.28 |  |  |  |  |  |  |  | 
Cc1cn([C@H]2C[C@H](N=[N+]=[N-])[C@@H](COP(=O)(O)Oc3cccnc3Cl)O2)c(=O)[nH]c1=O |  |  |  | 976 min | Stable |  |  |  |  |  | 
Cc1cn([C@H]2C[C@H](N=[N+]=[N-])[C@@H](COP(=O)(Oc3ccccc3)Oc3cncc(Cl)c3)O2)c(=O)[nH]c1=O (some centres undefined) | 2500 | 100 µM | 7.40 |  |  | 8.00 | 6.22 | 5.82 | 1510 min | 7.30 | 8.00
O=c1ccn([C@H]2CC[C@@H](CO)O2)c(=O)[nH]1 |  | > 100 µM | < 4.00 |  |  |  |  |  |  |  | 
Cc1cn([C@H]2C[C@H](N=[N+]=[N-])[C@@H](COP(=O)(Oc3cccnc3)Oc3ccc(Cl)cc3Cl)O2)c(=O)[nH]c1=O (some centres undefined) | > 10000 | > 100 µM | 8.00 |  |  | 8.10 | 7.00 | 6.40 | 396 min | 8.00 | 8.00
Cc1ncccc1OP(=O)(OC[C@H]1O[C@@H](n2cc(C)c(=O)[nH]c2=O)C[C@@H]1N=[N+]=[N-])Oc1ccccc1 (some centres undefined) | > 1000 | > 100 µM | 7.00 |  |  | 7.22 | 5.80 | 5.33 | 4950 min | 7.10 | 7.05
Cc1cn([C@H]2C[C@H](N=[N+]=[N-])[C@@H](COP(=O)(Oc3ccc(Br)cc3)Oc3cccnc3)O2)c(=O)[nH]c1=O (some centres undefined) | 3130 | 94 µM | 7.52 |  |  | 8.00 | 6.30 | 5.74 | 2660 min | 7.30 | 7.70
Cc1ncccc1OP(=O)(OC[C@H]1O[C@@H](n2cc(C)c(=O)[nH]c2=O)C[C@@H]1N=[N+]=[N-])Oc1cccnc1C | > 5000 | > 100 µM | 7.70 |  |  | 8.00 | 6.70 | 6.10 | 1030 min | 7.52 | 7.70
Cc1cn([C@H]2C[C@H](N=[N+]=[N-])[C@@H](COP(=O)(O)Oc3ccncc3)O2)c(=O)[nH]c1=O |  |  |  | 484 min | Stable |  |  |  |  |  | 
Cc1cn([C@H]2C[C@H](N=[N+]=[N-])[C@@H](COP(=O)(O)Oc3ccc(Br)cc3)O2)c(=O)[nH]c1=O |  |  |  | 478 min | Stable |  |  |  |  |  | 
O=c1ccn([C@H]2CC[C@@H](COP(=O)(Oc3ccccc3)Oc3cccnc3)O2)c(=O)[nH]1 (some centres undefined) | > 2 | > 100 µM | 4.42 |  |  | 4.96 | < 4.00 | < 4.00 | 3850 min | 4.52 | 4.70
Cc1cn([C@H]2C[C@H](N=[N+]=[N-])[C@@H](COP(=O)(O)Oc3ccccc3)O2)c(=O)[nH]c1=O |  |  |  | 568 min | Stable |  |  |  |  |  | 
Cc1ncccc1OP(=O)(O)OC[C@H]1O[C@@H](n2cc(C)c(=O)[nH]c2=O)C[C@@H]1N=[N+]=[N-] |  |  |  | 949 min | Stable |  |  |  |  |  | 
Cc1cn([C@H]2C[C@H](N=[N+]=[N-])[C@@H](COP(=O)(Oc3ccccc3)Oc3cccnc3)O2)c(=O)[nH]c1=O (some centres undefined) | > 2000 | > 100 µM | 7.30 |  |  | 7.70 | 6.30 | 5.64 | 3010 min | 7.40 | 7.52
O=c1ccn([C@H]2CC[C@@H](COP(=O)(O)Oc3cccnc3)O2)c(=O)[nH]1 |  |  |  | 3010 min | Stable |  |  |  |  |  | 
Cc1cn([C@H]2C[C@H](N=[N+]=[N-])[C@@H](COP(=O)(O)Oc3cccnc3)O2)c(=O)[nH]c1=O |  |  |  | 233 min | Stable |  |  |  |  |  | 

Structure (SMILES) | selectivity ratio [1] | CC50 at 96 h [2] | pEC50 [3] | half-life [4] | Stability [5] | pEC50 [6] | pEC50 [7] | pEC50 [8] | half-life [9] | pEC50 [10] | pEC50 [11]
Cc1cn([C@H]2C[C@H](N=[N+]=[N-])[C@@H](COP(=O)(Oc3ccccc3)Oc3cccnc3Cl)O2)c(=O)[nH]c1=O (some centres undefined) | > 3330 | ≥ 100 µM | 7.52 |  |  | 8.00 | 6.40 | 5.92 | 963 min | 7.70 | 8.00
O=c1ccn([C@H]2CC[C@@H](COP(=O)(Oc3ccncc3)Oc3cccnc3)O2)c(=O)[nH]1 (some centres undefined) | > 7 | > 100 µM | 4.85 |  |  | 5.30 | ≤ 4.00 | < 4.00 | 420 min | 5.05 | 5.15
Cc1cn([C@H]2C[C@H](N=[N+]=[N-])[C@@H](COP(=O)(O)Oc3cncc(Cl)c3)O2)c(=O)[nH]c1=O |  |  |  | 436 min | Stable |  |  |  |  |  | 
O=c1ccn([C@H]2CC[C@@H](COP(=O)(Oc3ccccc3)Oc3ccncc3)O2)c(=O)[nH]1 (some centres undefined) | > 33 | > 100 µM | 5.52 |  |  | 5.70 | 4.42 | 4.22 | 1610 min | 5.40 | 5.70
Cc1cn([C@H]2C[C@H](N=[N+]=[N-])[C@@H](COP(=O)(O)Oc3ccc(C#N)cc3)O2)c(=O)[nH]c1=O |  |  |  | 425 min | Stable |  |  |  |  |  | 
Cc1cn([C@H]2C[C@H](N=[N+]=[N-])[C@@H](COP(=O)(Oc3ccc(Cl)cc3)Oc3cccnc3)O2)c(=O)[nH]c1=O (some centres undefined) | > 3330 | ≥ 100 µM | 7.52 |  |  | 8.00 | 6.15 | 5.72 | 3300 min | 7.40 | 8.00
Cc1cn([C@H]2C[C@H](N=[N+]=[N-])[C@@H](COP(=O)(Oc3ccc(C#N)cc3)Oc3cccnc3)O2)c(=O)[nH]c1=O (some centres undefined) | 2900 | 58 µM | 7.70 |  |  | 8.05 | 6.52 | 6.10 | 173 min | 7.70 | 7.52
O=c1ccn([C@H]2CC[C@@H](COP(=O)(O)Oc3ccncc3)O2)c(=O)[nH]1 |  |  |  | 1410 min | Stable |  |  |  |  |  | 
Cc1ccc(OP(=O)(OC[C@H]2O[C@@H](n3cc(C)c(=O)[nH]c3=O)C[C@@H]2N=[N+]=[N-])Oc2ccc(C)nc2)cn1 | > 2500 | > 100 µM | 7.40 |  |  | 8.00 | 6.40 | 6.10 | 1280 min | 7.30 | 7.52
Nc1ncnc2c1ncn2[C@H]1CC[C@@H](COP(=O)(Oc2ccccc2)Oc2cccnc2)O1 (some centres undefined) | > 4 | > 100 µM | 4.64 |  |  | 5.15 | 4.30 | 4.38 | 5330 min | 4.52 | 4.80
Cc1cn([C@H]2C[C@H](N=[N+]=[N-])[C@@H](COP(=O)(Oc3ccncc3)Oc3cccnc3)O2)c(=O)[nH]c1=O (some centres undefined) | > 5000 | > 100 µM | 7.70 |  |  | 8.15 | 5.92 | 5.64 | 513 min | 8.00 | 8.00
Cc1cn([C@H]2C[C@H](N=[N+]=[N-])[C@@H](COP(=O)(Oc3cccnc3)Oc3cccnc3)O2)c(=O)[nH]c1=O | > 10000 | > 100 µM | 8.00 |  |  | 8.52 | 7.00 | 6.15 | 295 min | 8.00 | 8.00
Cc1cn([C@H]2C[C@H](N=[N+]=[N-])[C@@H](COP(=O)(Oc3ccccc3)Oc3ccncc3)O2)c(=O)[nH]c1=O (some centres undefined) | > 10000 | > 100 µM | 8.00 |  |  | 8.10 | 7.00 | 6.40 | 770 min | 8.00 | 8.00
Cc1ccc(OP(=O)(OC[C@H]2O[C@@H](n3cc(C)c(=O)[nH]c3=O)C[C@@H]2N=[N+]=[N-])Oc2ccccc2)cn1 (some centres undefined) | > 1110 | > 100 µM | 7.05 |  |  | 7.40 | 5.80 | 5.15 | 2660 min | 7.10 | 7.15
Cc1cn([C@H]2C[C@H](N=[N+]=[N-])[C@@H](CO)O2)c(=O)[nH]c1=O [ZIDOVUDINE] | > 6000 | 60 µM |  |  |  | 8.00 | 7.00 | 6.22 |  | 8.00 | 8.00
